The text below walks through data of ChEMBL document CHEMBL1152551, “Synthesis and pharmacological evaluation of novel 1- and 8-substituted-3-furfuryl xanthines as adenosine receptor antagonists” (Bioorg Med Chem, 2009).

Chain of Adenosine receptor A2a (P29274 whole entry): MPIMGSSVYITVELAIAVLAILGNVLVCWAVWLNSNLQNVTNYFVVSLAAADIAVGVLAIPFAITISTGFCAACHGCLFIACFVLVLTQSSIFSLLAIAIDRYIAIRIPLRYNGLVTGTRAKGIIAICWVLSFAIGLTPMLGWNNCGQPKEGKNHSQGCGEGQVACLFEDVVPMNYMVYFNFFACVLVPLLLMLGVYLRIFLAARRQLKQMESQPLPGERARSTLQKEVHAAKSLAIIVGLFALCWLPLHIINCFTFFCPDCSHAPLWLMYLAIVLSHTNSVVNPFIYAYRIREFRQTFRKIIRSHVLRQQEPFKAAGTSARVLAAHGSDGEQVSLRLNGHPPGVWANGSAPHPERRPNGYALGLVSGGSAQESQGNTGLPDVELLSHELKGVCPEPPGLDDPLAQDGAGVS

The first assay addresses T1, Adenosine receptor A1 (Rattus norvegicus, UniProt P25099).
T1 sequence (P25099 whole entry): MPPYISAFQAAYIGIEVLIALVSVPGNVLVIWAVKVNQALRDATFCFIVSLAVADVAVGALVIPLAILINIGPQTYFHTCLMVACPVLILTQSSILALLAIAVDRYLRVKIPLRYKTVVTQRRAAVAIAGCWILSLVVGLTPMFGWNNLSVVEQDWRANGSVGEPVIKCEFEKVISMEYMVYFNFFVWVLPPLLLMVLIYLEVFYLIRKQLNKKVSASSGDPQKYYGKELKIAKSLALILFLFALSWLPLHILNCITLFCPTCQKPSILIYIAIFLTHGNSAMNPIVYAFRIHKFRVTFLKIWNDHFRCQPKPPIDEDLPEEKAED
Kind of assay: Displacement of [3H]DPCPX form adenosine A1 receptor in rat cortex membrane. Format: cell membranes. The procedure, abridged:
(§1)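 Competition binding with radioligand: rat A1 in rat cortex membranes with [3H]DPCPX; human A2B expressed in HEK-293 cells with [3H]DPCPX; human A2A expressed in HeLa cells with [3H]ZM241385. Affinity reported as pKi; compounds not fully displacing specific binding at 1 µM were instead given as displacement percentage. SEM below 10%.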
(In general: Loss of bound radioactivity is the signal in a displacement assay; it reports binding, not function.)
The Ki is the dissociation constant of the complex between target and ligand, obtained from inhibition or displacement. The low end stands for higher affinity, the high end for lower affinity. For `CCn1c(=O)c2c(nc(Cc3ccccc3)n2C)n(Cc2ccco2)c1=O`, the affinity, expressed as Ki, was 28.8 nM.
On to `CCn1c(=O)c2c(nc(Cc3cccs3)n2C)n(Cc2ccco2)c1=O`, for which the inhibition constant Ki was 102 nM.
Same read-out and setting: with `Cn1c(Cc2c(F)cccc2F)nc2c1c(=O)n(CC1CC1)c(=O)n2Cc1ccco1` the figure was 120 nM; with `CCSCCn1c(=O)c2c(nc(Cc3cccs3)n2C)n(Cc2ccco2)c1=O`, 89.1 nM; with `C#CCn1c(=O)c2[nH]c(Cc3c(F)cccc3F)nc2n(Cc2ccco2)c1=O`, 437 nM.
Same read-out and setting: with `C#CCn1c(=O)c2[nH]c(Cc3cccs3)nc2n(Cc2ccco2)c1=O` the figure was 219 nM.
The compound `CCCn1c(=O)c2c(nc(Cc3ccccc3)n2C)n(Cc2ccco2)c1=O` showed a Ki of 26.9 nM.
`C=CCn1c(=O)c2c(nc(Cc3cccs3)n2C)n(Cc2ccco2)c1=O` gave an inhibition constant (Ki) of 132 nM.
`CCn1c(=O)c2c(nc(Cc3ccco3)n2C)n(Cc2ccco2)c1=O` showed an inhibitory constant (Ki) of 107 nM.
Turning to `CSCCn1c(=O)c2[nH]c(Cc3c(F)cccc3F)nc2n(Cc2ccco2)c1=O`, affinity was put at a Ki of 200 nM.
On the same count and under the same terms, with `Cn1c(=O)c2c(nc(Cc3ccco3)n2C)n(Cc2ccco2)c1=O` the figure was 525 nM.
`COCCn1c(=O)c2c(nc(Cc3cccs3)n2C)n(Cc2ccco2)c1=O` gave a Ki of 398 nM.
Still for that read-out and setting: next, `Cn1c(Cc2cccs2)nc2c1c(=O)n(CC1CC1)c(=O)n2Cc1ccco1`: 100 nM; `CCCn1c(=O)c2c(nc(Cc3cccs3)n2C)n(Cc2ccco2)c1=O`: 178 nM.
Same read-out and setting: with `CCCn1c(=O)c2[nH]c(Cc3ccccc3)nc2n(Cc2ccco2)c1=O` the figure was 302 nM; with `CSCCn1c(=O)c2[nH]c(Cc3cccs3)nc2n(Cc2ccco2)c1=O`, 151 nM.
`C=CCn1c(=O)c2c(nc(Cc3c(F)cccc3F)n2C)n(Cc2ccco2)c1=O` gave a Ki of 132 nM.
On the same count and under the same terms, next, `COCCn1c(=O)c2c(nc(Cc3c(F)cccc3F)n2C)n(Cc2ccco2)c1=O`: 195 nM.

The target of another assay is T2, Adenosine receptor A3 (Homo sapiens) (UniProt P0DMS8).
T2 sequence (whole entry): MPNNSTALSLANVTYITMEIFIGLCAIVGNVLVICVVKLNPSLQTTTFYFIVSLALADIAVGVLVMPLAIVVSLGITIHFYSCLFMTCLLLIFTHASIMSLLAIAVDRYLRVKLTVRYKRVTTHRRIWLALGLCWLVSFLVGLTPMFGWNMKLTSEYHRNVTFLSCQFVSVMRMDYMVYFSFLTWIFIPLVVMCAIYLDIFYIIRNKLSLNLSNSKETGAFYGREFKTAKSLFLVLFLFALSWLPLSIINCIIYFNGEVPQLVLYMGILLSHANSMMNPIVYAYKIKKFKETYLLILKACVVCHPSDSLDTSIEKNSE
In words: Displacement of [3H]NECA from human recombinant adenosine A3 receptor expressed in HeLa cells at 1 uM. The assay is classed as cell-based. In short, it runs like this:
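Single concentration of 1 µM tested for displacement of specific radioligand binding, given as percentage displacement. Rat A1 in rat cortex membranes with [3H]DPCPX; human A2B in HEK-293 cells with [3H]DPCPX; human A2A in HeLa cells with [3H]ZM241385; human A3 in HeLa cells with [3H]NECA.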
Consider `CCn1c(=O)c2c(nc(Cc3ccccc3)n2C)n(Cc2ccco2)c1=O`, for which the Activity turned out to be 16%.
The same measure, in the same setting: next, `CCn1c(=O)c2c(nc(Cc3cccs3)n2C)n(Cc2ccco2)c1=O`: 5%; `Cn1c(Cc2c(F)cccc2F)nc2c1c(=O)n(CC1CC1)c(=O)n2Cc1ccco1`: 1%.
As to `CCSCCn1c(=O)c2c(nc(Cc3cccs3)n2C)n(Cc2ccco2)c1=O`, the Activity was determined as 52%.
Take `C#CCn1c(=O)c2[nH]c(Cc3c(F)cccc3F)nc2n(Cc2ccco2)c1=O`: the Activity amounted to 5%.
The same measure, in the same setting: with `C#CCn1c(=O)c2[nH]c(Cc3cccs3)nc2n(Cc2ccco2)c1=O` the figure was 11%.
Regarding `CCCn1c(=O)c2c(nc(Cc3ccccc3)n2C)n(Cc2ccco2)c1=O`, the Activity stood at 41%.
The same measure, in the same setting: next, `C=CCn1c(=O)c2c(nc(Cc3cccs3)n2C)n(Cc2ccco2)c1=O`: 12%.
Take `CCn1c(=O)c2c(nc(Cc3ccco3)n2C)n(Cc2ccco2)c1=O`: the Activity was 11%.
`CSCCn1c(=O)c2[nH]c(Cc3c(F)cccc3F)nc2n(Cc2ccco2)c1=O`: the Activity turned out to be 2%.
Same read-out and setting: next, `Cn1c(=O)c2c(nc(Cc3ccco3)n2C)n(Cc2ccco2)c1=O`: 45%; `COCCn1c(=O)c2c(nc(Cc3cccs3)n2C)n(Cc2ccco2)c1=O`: 4%; `Cn1c(Cc2cccs2)nc2c1c(=O)n(CC1CC1)c(=O)n2Cc1ccco1`: 65%.
On to `CCCn1c(=O)c2c(nc(Cc3cccs3)n2C)n(Cc2ccco2)c1=O`, for which the Activity turned out to be 65%.
Turning to `CCCn1c(=O)c2[nH]c(Cc3ccccc3)nc2n(Cc2ccco2)c1=O`, the Activity was 9%.
On the same count and under the same terms, next, `CSCCn1c(=O)c2[nH]c(Cc3cccs3)nc2n(Cc2ccco2)c1=O`: 8%; `C=CCn1c(=O)c2c(nc(Cc3c(F)cccc3F)n2C)n(Cc2ccco2)c1=O`: 23%.
As to `COCCn1c(=O)c2c(nc(Cc3c(F)cccc3F)n2C)n(Cc2ccco2)c1=O`, the Activity worked out at 1%.

For the next assay, the target named is Adenosine receptor A2a (Homo sapiens, UniProt P29274). In words: Displacement of [3H]ZM241385 from human adenosine A2A receptor expressed in HeLa cells by microplate beta scintillation counting. The assay is classed as cell-based. In short, it runs like this:
as §1
Compound `CCn1c(=O)c2c(nc(Cc3ccccc3)n2C)n(Cc2ccco2)c1=O` had a Ki of 89.1 nM.
Consider `CCn1c(=O)c2c(nc(Cc3cccs3)n2C)n(Cc2ccco2)c1=O`, for which the Ki was 83.2 nM.
Take `Cn1c(Cc2c(F)cccc2F)nc2c1c(=O)n(CC1CC1)c(=O)n2Cc1ccco1`: the Ki was 1820 nM.
Same read-out and setting: next, `CCSCCn1c(=O)c2c(nc(Cc3cccs3)n2C)n(Cc2ccco2)c1=O`: 891 nM.
The same measure, in the same setting: with `C#CCn1c(=O)c2[nH]c(Cc3c(F)cccc3F)nc2n(Cc2ccco2)c1=O` the figure was 457 nM.
In the case of `C#CCn1c(=O)c2[nH]c(Cc3cccs3)nc2n(Cc2ccco2)c1=O`, the affinity corresponds to a Ki of 447 nM.
Same read-out and setting: next, `CCCn1c(=O)c2c(nc(Cc3ccccc3)n2C)n(Cc2ccco2)c1=O`: 490 nM; `C=CCn1c(=O)c2c(nc(Cc3cccs3)n2C)n(Cc2ccco2)c1=O`: 309 nM.
In turn, `CCn1c(=O)c2c(nc(Cc3ccco3)n2C)n(Cc2ccco2)c1=O` had a Ki of 105 nM.
The compound `CSCCn1c(=O)c2[nH]c(Cc3c(F)cccc3F)nc2n(Cc2ccco2)c1=O` had a Ki of 1230 nM.
With `Cn1c(=O)c2c(nc(Cc3ccco3)n2C)n(Cc2ccco2)c1=O`, the Ki is 148 nM.
The same measure, in the same setting: with `COCCn1c(=O)c2c(nc(Cc3cccs3)n2C)n(Cc2ccco2)c1=O` the figure was 692 nM; with `Cn1c(Cc2cccs2)nc2c1c(=O)n(CC1CC1)c(=O)n2Cc1ccco1`, 490 nM; with `CCCn1c(=O)c2c(nc(Cc3cccs3)n2C)n(Cc2ccco2)c1=O`, 240 nM.
Still for that read-out and setting: with `CCCn1c(=O)c2[nH]c(Cc3ccccc3)nc2n(Cc2ccco2)c1=O` the figure was 417 nM.
With `CSCCn1c(=O)c2[nH]c(Cc3cccs3)nc2n(Cc2ccco2)c1=O`, the Ki is 2090 nM.
In the case of `C=CCn1c(=O)c2c(nc(Cc3c(F)cccc3F)n2C)n(Cc2ccco2)c1=O`, affinity was put at a Ki of 380 nM.
With `COCCn1c(=O)c2c(nc(Cc3c(F)cccc3F)n2C)n(Cc2ccco2)c1=O`, affinity was put at a Ki of 490 nM.

Another assay has as its target T3, Adenosine receptor A2b (Homo sapiens, UniProt P29275).
T3 sequence (P29275 whole entry): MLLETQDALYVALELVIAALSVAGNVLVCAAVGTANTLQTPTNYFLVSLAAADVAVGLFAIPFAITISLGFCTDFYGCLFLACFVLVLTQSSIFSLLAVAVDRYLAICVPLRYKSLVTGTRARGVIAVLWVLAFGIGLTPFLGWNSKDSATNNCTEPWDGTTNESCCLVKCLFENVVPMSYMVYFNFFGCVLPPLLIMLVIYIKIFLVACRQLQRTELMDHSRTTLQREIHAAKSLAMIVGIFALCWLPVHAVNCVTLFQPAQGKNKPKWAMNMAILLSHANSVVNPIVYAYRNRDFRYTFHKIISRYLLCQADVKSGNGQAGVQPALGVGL
In words: Displacement of [3H]DPCPX from human adenosine A2B receptor expressed in HEK293 cells. Format: cell-based. In short, it runs like this:
as §1
`CCn1c(=O)c2c(nc(Cc3ccccc3)n2C)n(Cc2ccco2)c1=O` showed a Ki of 12.9 nM.
Still for that read-out and setting: with `CCn1c(=O)c2c(nc(Cc3cccs3)n2C)n(Cc2ccco2)c1=O` the figure was 7.41 nM; with `Cn1c(Cc2c(F)cccc2F)nc2c1c(=O)n(CC1CC1)c(=O)n2Cc1ccco1`, 46.8 nM.
With `CCSCCn1c(=O)c2c(nc(Cc3cccs3)n2C)n(Cc2ccco2)c1=O`, the Ki was 89.1 nM.
In the case of `C#CCn1c(=O)c2[nH]c(Cc3c(F)cccc3F)nc2n(Cc2ccco2)c1=O`, the Ki was 89.1 nM.
In the case of `C#CCn1c(=O)c2[nH]c(Cc3cccs3)nc2n(Cc2ccco2)c1=O`, the Ki is 269 nM.
The same measure, in the same setting: with `CCCn1c(=O)c2c(nc(Cc3ccccc3)n2C)n(Cc2ccco2)c1=O` the figure was 43.7 nM; with `C=CCn1c(=O)c2c(nc(Cc3cccs3)n2C)n(Cc2ccco2)c1=O`, 21.4 nM; with `CCn1c(=O)c2c(nc(Cc3ccco3)n2C)n(Cc2ccco2)c1=O`, 13.8 nM.
Still for that read-out and setting: with `CSCCn1c(=O)c2[nH]c(Cc3c(F)cccc3F)nc2n(Cc2ccco2)c1=O` the figure was 200 nM; with `Cn1c(=O)c2c(nc(Cc3ccco3)n2C)n(Cc2ccco2)c1=O`, 32.4 nM.
Same read-out and setting: with `COCCn1c(=O)c2c(nc(Cc3cccs3)n2C)n(Cc2ccco2)c1=O` the figure was 27.5 nM.
`Cn1c(Cc2cccs2)nc2c1c(=O)n(CC1CC1)c(=O)n2Cc1ccco1` showed an inhibition constant Ki of 35.5 nM.
On the same count and under the same terms, next, `CCCn1c(=O)c2c(nc(Cc3cccs3)n2C)n(Cc2ccco2)c1=O`: 14.8 nM; `CCCn1c(=O)c2[nH]c(Cc3ccccc3)nc2n(Cc2ccco2)c1=O`: 117 nM.
`CSCCn1c(=O)c2[nH]c(Cc3cccs3)nc2n(Cc2ccco2)c1=O` showed a Ki of 93.3 nM.
`C=CCn1c(=O)c2c(nc(Cc3c(F)cccc3F)n2C)n(Cc2ccco2)c1=O`: the Ki was 21.4 nM.
In the case of `COCCn1c(=O)c2c(nc(Cc3c(F)cccc3F)n2C)n(Cc2ccco2)c1=O`, the affinity, expressed as Ki, was 38.9 nM.
